Laboratory results reported in article PMC9362842 (Bioconjugate chemistry, 2022).
Like-named read-outs stand apart in the source and are kept apart here. Marks after values point to notes of the source that are not given here.

Assays:
[1] = Hydrolytic stability of the -NCS group in pH 9.1 NaHCO3 buffer; assay type: physicochemical
[2] = assay type: physicochemical; details: pH 7.4, 25 °C, I = 0.1 M KCl; for pLa (−log [M]free): [M]total = 10^−6 M, [L]total = 10^−5 M
Summary of the method: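 Protonation constants of the free chelator are first determined by pH potentiometric titration (25 °C, 0.1 M KCl ionic strength), then La³⁺ stability constants (log KLaL) by the same method, all in triplicate. The fifth and sixth protonation constants are not determined over the pH ranges used. Conditional constants and pLa at pH 7.4 are calculated from the protonation and stability constants.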

[3] = cited from earlier work
[4] = cited from earlier work; remark: listed apart in the source
GPC3 = GPC3 (Homo sapiens, UniProt P51654); experiment: Bio-layer interferometry; assay type: binding; details: BLI, immobilized GPC3 antigen, global fit
HepG2 (GPC3+) xenografts = assay type: in vivo, athymic nude mice; details: 100 nCi

O=C(O)c1cccc(CN2CCOCCOCCN(Cc3cc(N=C=S)cc(C(=O)O)n3)CCOCCOCC2)n1 [H2macropa-NCS]
t1/2 of -NCS hydrolysis to the amine ([1]; buffer, pH 9.1): 1.25 h | time to complete hydrolysis to the amine ([1]; pH 9.1 NaHCO3 buffer, room temperature): approximately 5 h

O=C(O)c1cccc(CN2CCOCCOCCN(Cc3cccc(C(=O)O)n3)CCOCCOCC2)n1 [H2macropa]
pLa (−log [M]free) [2]: 15.58 | log K´La (conditional stability constant) [2]: 14.63 | log K1 (protonation constant) ([3]; 0.1 M KCl): 7.41(1)^c | log K2 (protonation constant) ([3]; 0.1 M KCl): 6.85(1)^c | log K3 (protonation constant) ([3]; 0.1 M KCl): 3.32(1)^c | log K4 (protonation constant) ([3]; 0.1 M KCl): 2.36(1)^c | log K5 (protonation constant) ([3]; 0.1 M KCl): 1.69(1)^c | log KLaHL ([4]; 0.1 M KCl): 2.28(3) ^ c

O=C(O)CN1CCN(CC(=O)O)CCN(CC(=O)O)CCN(CC(=O)O)CC1 [H4DOTA, tetraazacyclododecane-1,4,7,10-tetraacetic acid]
pLa (−log [M]free) [2]: 16.62 | log K´La (conditional stability constant) [2]: 15.67 | log K1 (protonation constant) ([3]; 0.1 M KCl): 11.14^d | log K2 (protonation constant) ([3]; 0.1 M KCl): 9.69^d | log K3 (protonation constant) ([3]; 0.1 M KCl): 4.84^d | log K4 (protonation constant) ([3]; 0.1 M KCl): 3.95^d | log KLaHL ([4]; 0.1 M KCl): 2.5(2) ^ d | log KLaL (La^3+ stability constant) ([4]; 0.1 M KCl): 21.7(1) ^ d

O=C(O)CN(CCN(CC(=O)O)CC(=O)O)CC(=O)O [H4EDTA, ethylenediamine tetraacetic acid]
pLa (−log [M]free) [2]: 13.62 | log K´La (conditional stability constant) [2]: 12.67 | log K1 (protonation constant) ([3]; 0.1 M): 10.17^e | log K2 (protonation constant) ([3]; 0.1 M): 6.11^e | log K3 (protonation constant) ([3]; 0.1 M): 2.68^e | log K4 (protonation constant) ([3]; 0.1 M): 2.00^e | log K5 (protonation constant) ([3]; 0.1 M): 1.5^e | log KLaHL ([4]; 0.1 M): 2.24 ^ e | log KLaL (La^3+ stability constant) ([4]; 0.1 M): 15.46 ^ e

O=C(O)CN(CCN(CC(=O)O)CC(=O)O)CCN(CC(=O)O)CC(=O)O [H5DTPA, diethylenetriamine pentaacetic acid]
pLa (−log [M]free) [2]: 16.22 | log K´La (conditional stability constant) [2]: 15.27 | log K1 (protonation constant) ([3]; 0.1 M): 10.45^e | log K2 (protonation constant) ([3]; 0.1 M): 8.53^e | log K3 (protonation constant) ([3]; 0.1 M): 4.28^e | log K4 (protonation constant) ([3]; 0.1 M): 2.65^e | log K5 (protonation constant) ([3]; 0.1 M): 1.82^e | log KLaL (La^3+ stability constant) ([4]; 0.1 M): 19.48 ^ e

GC33-BZM: H2BZmacropa-NCS conjugate of the antibody GC33
Kd (GPC3): 0.19 nM

GC33: glypican-3 (GPC3)-targeting antibody codrituzumab
Kd (GPC3): 0.042 nM

[^225Ac]Ac-GC33-BZM: ^225Ac-labeled GC33-BZM antibody radioconjugate
tumor uptake compared with ^225Ac[Ac]-GC33-M (HepG2 (GPC3+) xenografts; 48 and 96 h): effectively indistinguishable | tumor uptake (HepG2 (GPC3+) xenografts; 48 and 96 h post-injection): clear, specific tumor uptake
